Tests used:
[1] = biological target: T1, Aldo-keto reductase family 1 member B1 (Homo sapiens, UniProt P15121); assay: Inhibition of human recombinant N-terminal His6-tagged AKR1B1 expressed in Escherichia coli by fluorescence assay in presence of NADPH
[2] = biological target: T2, Aldo-keto reductase family 1 member B10 (Homo sapiens, UniProt O60218); assay: Inhibition of human recombinant N-terminal His6-tagged AKR1B10 expressed in Escherichia coli by fluorescence assay in presence of NADPH
Target sequence in this assay (O60218 whole entry): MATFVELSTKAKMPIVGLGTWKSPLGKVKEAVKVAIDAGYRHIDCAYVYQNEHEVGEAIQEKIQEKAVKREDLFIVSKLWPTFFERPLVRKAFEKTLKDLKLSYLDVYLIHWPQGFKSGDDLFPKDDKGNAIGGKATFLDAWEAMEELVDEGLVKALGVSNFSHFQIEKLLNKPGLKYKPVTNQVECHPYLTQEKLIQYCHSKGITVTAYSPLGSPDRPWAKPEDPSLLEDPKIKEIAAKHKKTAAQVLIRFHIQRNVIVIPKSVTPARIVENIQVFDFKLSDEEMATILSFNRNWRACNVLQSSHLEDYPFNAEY

[3] = biological target: T1, Aldo-keto reductase family 1 member B1; assay: Inhibition of human recombinant N-terminal His6-tagged AKR1B1 expressed in Escherichia coli at 10000 nM by fluorescence assay in presence of NADPH
[4] = biological target: T2, Aldo-keto reductase family 1 member B10; assay: Inhibition of human recombinant N-terminal His6-tagged AKR1B10 expressed in Escherichia coli at 10000 nM by fluorescence assay in presence of NADPH
Target sequence in this assay (O60218 whole entry, looked up): as the sequence (O60218 whole entry) above

[5] = biological target: Aldo-keto reductase family 1 member B10 (Homo sapiens, UniProt O60218, W220Y); assay: Competitive inhibition of human recombinant AKR1B10 W220Y mutant expressed in Escherichia coli using geraniol as substrate by double-reciprocal plot analysis in presence of NADP+
Aldo-keto reductase family 1 member B10 (Homo sapiens, UniProt O60218, W220Y), sequence (O60218 whole entry W220Y): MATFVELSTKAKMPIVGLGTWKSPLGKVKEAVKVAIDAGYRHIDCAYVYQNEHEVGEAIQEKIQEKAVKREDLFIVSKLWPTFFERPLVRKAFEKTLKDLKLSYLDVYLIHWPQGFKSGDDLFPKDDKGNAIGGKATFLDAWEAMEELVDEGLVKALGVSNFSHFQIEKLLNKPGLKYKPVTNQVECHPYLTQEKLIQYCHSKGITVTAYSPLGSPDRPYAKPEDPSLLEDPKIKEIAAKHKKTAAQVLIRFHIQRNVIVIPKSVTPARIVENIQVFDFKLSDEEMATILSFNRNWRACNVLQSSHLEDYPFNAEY
Method in brief: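 Trp220Tyr mutant purified from E. coli; geraniol oxidation with saturating NADP⁺ (0.25 mM) at 25 °C, followed by NADPH fluorescence (ex 340 nm, em 455 nm). Five geraniol levels (50–800 μM) were tested at three inhibitor concentrations. Ki came from slope and intercept replots of double-reciprocal plots; mean of at least three determinations.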

[6] = biological target: Aldo-keto reductase family 1 member B10 (Homo sapiens, UniProt O60218, Q303S); assay: Competitive inhibition of human recombinant AKR1B10 Q303S mutant expressed in Escherichia coli using geraniol as substrate by double-reciprocal plot analysis in presence of NADP+
Aldo-keto reductase family 1 member B10 (Homo sapiens, UniProt O60218, Q303S), sequence (O60218 whole entry Q303S): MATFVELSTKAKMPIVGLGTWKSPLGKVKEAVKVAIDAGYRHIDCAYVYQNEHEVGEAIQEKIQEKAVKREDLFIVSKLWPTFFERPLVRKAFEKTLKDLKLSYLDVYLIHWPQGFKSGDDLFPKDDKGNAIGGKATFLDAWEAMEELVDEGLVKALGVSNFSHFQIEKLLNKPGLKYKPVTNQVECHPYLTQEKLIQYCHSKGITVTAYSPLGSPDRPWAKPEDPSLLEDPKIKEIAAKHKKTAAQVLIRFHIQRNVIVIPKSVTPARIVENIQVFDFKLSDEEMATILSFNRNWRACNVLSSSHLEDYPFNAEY
Method in brief: (§1)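 Purified enzyme from E. coli, assayed by NADP⁺-linked geraniol oxidation at 25 °C. NADPH formation was read by fluorescence (ex 340 nm, em 455 nm). NADP⁺ was saturating at 0.25 mM, with five geraniol concentrations (25–200 μM) and three inhibitor concentrations. Ki came from replots of the slopes and intercepts of double-reciprocal plots; mean of at least three determinations.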

[7] = biological target: T2, Aldo-keto reductase family 1 member B10; assay: Competitive inhibition of wild-type human recombinant N-terminal His6-tagged AKR1B10 expressed in Escherichia coli using geraniol as substrate by double-reciprocal plot analysis in presence of NADP+; method in brief: as §1
Target sequence in this assay (O60218 whole entry): as the sequence (O60218 whole entry) above

IC50 [1] [nM] | IC50 [2] [nM] | SMILES | also measured
34 | 12 | O=C(Nc1ccccn1)c1cc2ccc(O)cc2o/c1=N\c1ccccc1 | 
25 | 14 | O=C(Nc1ccccn1)c1cc2ccc(O)cc2o/c1=N\c1ccc(Br)cc1 | 
6.7 | 9.7 | COc1ccc(/N=c2\oc3cc(O)ccc3cc2C(=O)NC(C)C)cc1 | 
28 | 18 | CCCCNC(=O)c1cc2ccc(O)cc2o/c1=N\c1ccc(OC)cc1 | 
27 | 11 | COc1ccc(/N=c2\oc3cc(O)ccc3cc2C(=O)NC2CCCCC2)cc1 | 
> 10000 | > 10000 | COc1ccc(/N=c2\oc3c(O)cccc3cc2C(=O)Nc2ccccn2)cc1 | inhibition [3]: < 30%; inhibition [4]: < 30%
> 10000 |  | COc1ccc(/N=c2\oc3cccc(O)c3cc2C(=O)Nc2ccccn2)cc1 | inhibition [3]: < 30%
19 | 7.6 | O=C(O)c1ccc(/N=c2\oc3cc(O)ccc3cc2C(=O)Nc2ccccn2)cc1 | 
24 | 6.8 | O=C(Nc1ccccn1)c1cc2ccc(O)cc2o/c1=N\c1ccc(O)cc1 | 
26 | 8.6 | Cc1ccc(/N=c2\oc3cc(O)ccc3cc2C(=O)Nc2ccccn2)cc1 | 
12 | 13 | O=C(Nc1ccccn1)c1cc2ccc(O)cc2o/c1=N\c1ccc(I)cc1 | 
20 | 13 | O=C(O)Cc1ccc(/N=c2\oc3cc(O)ccc3cc2C(=O)Nc2ccccn2)cc1 | 
20 | 11 | COc1ccc(/N=c2\oc3cc(O)ccc3cc2C(=O)NCCO)cc1 | 
 |  | COc1ccc(/N=c2\oc3ccccc3cc2C(=O)Nc2ccccn2)cc1 | inhibition [3]: < 30%
29 | 8.8 | COc1ccc(/N=c2\oc3cc(O)ccc3cc2C(=O)NCCCO)cc1 | 
> 10000 | > 10000 | COc1ccc(/N=c2\oc3ccc(O)cc3cc2C(=O)Nc2ccccn2)cc1 | inhibition [3]: < 30%; inhibition [4]: < 30%
28 | 16 | COc1ccc(/N=c2\oc3cc(O)ccc3cc2C(=O)NCC(C)C)cc1 | 
24 | 4.7 | COc1ccc(/N=c2\oc3cc(O)ccc3cc2C(=O)NCc2ccccc2)cc1 | Ki [5]: 51 nM; Ki [6]: 3.8 nM; Ki [7]: 1.3 nM
